Results reported in ChEMBL document CHEMBL3244155, “Inhibitory analogues of the luteinizing hormone-releasing hormone having D-aromatic residues in positions 2 and 6 and variation in position 3” (1978).
Calls of active or inactive are those of the source. The rule behind the calls is not given here. Non-standard residues stand in square brackets, D forms with d. Residues, ends and D or L forms follow the SMILES beside them. pGlu = O=C1CC[C@@H](C(=O)O)N1

How the values were obtained:
[1] = target: T1, Gonadotropin-releasing hormone receptor (Rattus norvegicus) (UniProt P30969); assay: Agonist activity at LH-RH receptor in Sprague-Dawley rat pituitary gland assessed as change in LH release at 100 ug/ml measured for 6 hrs by RIA
T1 sequence (whole entry): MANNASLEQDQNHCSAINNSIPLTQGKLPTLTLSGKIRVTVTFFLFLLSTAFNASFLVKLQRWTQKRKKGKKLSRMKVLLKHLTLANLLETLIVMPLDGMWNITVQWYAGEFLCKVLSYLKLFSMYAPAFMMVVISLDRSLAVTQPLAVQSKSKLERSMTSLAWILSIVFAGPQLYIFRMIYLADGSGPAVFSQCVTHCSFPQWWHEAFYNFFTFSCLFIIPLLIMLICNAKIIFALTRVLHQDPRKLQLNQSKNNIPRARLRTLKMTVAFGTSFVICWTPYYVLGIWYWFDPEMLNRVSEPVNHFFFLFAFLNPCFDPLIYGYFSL
In short: (§1)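 Two pituitaries from 20-day-old female Sprague-Dawley rats incubated 6 h at 37 °C in 1 mL lactated Ringer's with shaking. Medium removed hourly and replaced. Analogue alone added at hours 3–6. LH and FSH measured by RIA, expressed as ng/mL of medium against LH-LER-1240-2 and NIAMDD rat FSH RP-1 standards. Change reported with SEM.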

[2] = target: T1, Gonadotropin-releasing hormone receptor (Rattus norvegicus); assay: Antagonist activity at LH-RH receptor in Sprague-Dawley rat pituitary gland assessed as change in LHRH-stimulated LH release at 1 ug/ml preincubated for 4 hrs followed by LH-RH addition at 5th and 6th hr 5 mins post compound addition and measured for 6 hrs by RIA
In short: (§2)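 Pituitaries from 20-day-old female Sprague-Dawley rats, two per 1 mL lactated Ringer's, shaken 6 h at 37 °C with medium changed each hour. Analogue added at hours 3–6. LH-RH 0.6 ng/mL medium added 5 min after peptide at hours 5 and 6. LH and FSH measured by RIA against rat standards. Change in ng/mL with SEM and p values.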

[3] = target: T1, Gonadotropin-releasing hormone receptor (Rattus norvegicus); assay: Agonist activity at LH-RH receptor in Sprague-Dawley rat pituitary gland assessed as change in FSH release at 100 ug/ml measured for 6 hrs by RIA; in short: as §1
[4] = target: T1, Gonadotropin-releasing hormone receptor (Rattus norvegicus); assay: Antagonist activity at LH-RH receptor in Sprague-Dawley rat pituitary gland assessed as change in LHRH-stimulated LH release at 0.1 ug/ml preincubated for 4 hrs followed by LH-RH addition at 5th and 6th hr 5 mins post compound addition and measured for 6 hrs by RIA; in short: as §2
Rattus norvegicus [5] = assay: Antiovulatory activity in rat assessed as inhibition of ovulation at 750 ug, sc relative to vehicle-treated control; type: functional
In short: (§3)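 Rats with 4-day cycles given one sc injection of analogue in corn oil on proestrus, between 12 and 12:30 p.m. Controls received 0.3 mL corn oil. Ova shed were counted on estrus. Percent of rats with ovulation inhibited was recorded, with ova per ovulating rat ± SEM.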

Rattus norvegicus [6] = assay: Antiovulatory activity in rat assessed as inhibition of ovulation at 1500 ug, sc relative to vehicle-treated control; type: functional; in short: as §3
[7] = target: T1, Gonadotropin-releasing hormone receptor (Rattus norvegicus); assay: Antagonist activity at LH-RH receptor in Sprague-Dawley rat pituitary gland assessed as change in LHRH-stimulated FSH release at 1 ug/ml preincubated for 4 hrs followed by LH-RH addition at 5th and 6th hr 5 mins post compound addition and measured for 6 hrs by RIA; in short: as §2
[8] = target: T1, Gonadotropin-releasing hormone receptor (Rattus norvegicus); assay: Antagonist activity at LH-RH receptor in Sprague-Dawley rat pituitary gland assessed as change in LHRH-stimulated FSH release at 100 ug/ml preincubated for 4 hrs followed by LH-RH addition at 5th and 6th hr 5 mins post compound addition and measured for 6 hrs by RIA; in short: as §2
[9] = target: T1, Gonadotropin-releasing hormone receptor (Rattus norvegicus); assay: Antagonist activity at LH-RH receptor in Sprague-Dawley rat pituitary gland assessed as change in LHRH-stimulated FSH release at 0.1 ug/ml preincubated for 4 hrs followed by LH-RH addition at 5th and 6th hr 5 mins post compound addition and measured for 6 hrs by RIA; in short: as §2
[10] = target: T1, Gonadotropin-releasing hormone receptor (Rattus norvegicus); assay: Antagonist activity at LH-RH receptor in Sprague-Dawley rat pituitary gland assessed as change in LHRH-stimulated LH release at 100 ug/ml preincubated for 4 hrs followed by LH-RH addition at 5th and 6th hr 5 mins post compound addition and measured for 6 hrs by RIA; in short: as §2
[11] = target: T1, Gonadotropin-releasing hormone receptor (Rattus norvegicus); assay: Antagonist activity at LH-RH receptor in Sprague-Dawley rat pituitary gland assessed as change in LHRH-stimulated FSH release at 10 ug/ml preincubated for 4 hrs followed by LH-RH addition at 5th and 6th hr 5 mins post compound addition and measured for 6 hrs by RIA; in short: as §2
[12] = target: T1, Gonadotropin-releasing hormone receptor (Rattus norvegicus); assay: Antagonist activity at LH-RH receptor in Sprague-Dawley rat pituitary gland assessed as change in LHRH-stimulated LH release at 10 ug/ml preincubated for 4 hrs followed by LH-RH addition at 5th and 6th hr 5 mins post compound addition and measured for 6 hrs by RIA; in short: as §2
Rattus norvegicus [13] = assay: Antiovulatory activity in rat assessed as inhibition of ovulation at 375 ug, sc relative to vehicle-treated control; type: functional; in short: as §3

SMILES | Activity [1] | Activity [2] | Activity [3] | Activity [4] | Activity [7] | Activity [8] | Activity [9] | Activity [10] | Activity [11] | Activity [12] | inhibition (INH) (Rattus norvegicus [5]) | inhibition (INH) (Rattus norvegicus [6]) | inhibition (INH) (Rattus norvegicus [13])
CC(C)C[C@H](NC(=O)[C@@H](Cc1c[nH]c2ccccc12)NC(=O)[C@H](Cc1ccc(O)cc1)NC(=O)[C@H](CO)NC(=O)[C@@H](NC(=O)[C@@H](Cc1ccccc1)NC(=O)[C@@H]1CCC(=O)N1)C(C)C)C(=O)N[C@@H](CCCNC(=N)N)C(=O)N1CCC[C@H]1C(=O)NCC(N)=O | inactive | -32 ng/mL | inactive | 44 ng/mL | -1140 ng/mL | 110 ng/mL | 3010 ng/mL | 7 ng/mL |  |  | 16% | 60% | 
CC(C)C[C@H](NC(=O)[C@@H](Cc1ccccc1)NC(=O)[C@H](Cc1ccc(O)cc1)NC(=O)[C@H](CO)NC(=O)[C@@H](NC(=O)[C@@H](Cc1ccccc1)NC(=O)[C@@H]1CCC(=O)N1)[C@@H](C)O)C(=O)N[C@@H](CCCNC(=N)N)C(=O)N1CCC[C@H]1C(=O)NCC(N)=O | inactive | 97 ng/mL | inactive | 159 ng/mL | 2450 ng/mL | 379 ng/mL | 5470 ng/mL | 16 ng/mL | 751 ng/mL | 18 ng/mL | 0% |  | 
CC(C)C[C@H](NC(=O)[C@@H](Cc1ccccc1)NC(=O)[C@H](Cc1ccc(O)cc1)NC(=O)[C@H](CO)NC(=O)[C@H](CCCNC(=N)N)NC(=O)[C@@H](Cc1ccccc1)NC(=O)[C@@H]1CCC(=O)N1)C(=O)N[C@@H](CCCNC(=N)N)C(=O)N1CCC[C@H]1C(=O)NCC(N)=O | inactive | 51 ng/mL | inactive | 276 ng/mL | 1390 ng/mL | -133 ng/mL | 5390 ng/mL | 18 ng/mL | 380 ng/mL | 34 ng/mL | 40% |  | 
CC(C)C[C@H](NC(=O)[C@@H](Cc1ccccc1)NC(=O)[C@H](Cc1ccc(O)cc1)NC(=O)[C@H](CO)NC(=O)CN(C)C(=O)[C@@H](Cc1ccccc1)NC(=O)[C@@H]1CCC(=O)N1)C(=O)N[C@@H](CCCNC(=N)N)C(=O)N1CCC[C@H]1C(=O)NCC(N)=O | inactive | 127 ng/mL | inactive | 339 ng/mL | 3450 ng/mL | 321 ng/mL | 4590 ng/mL | 13 ng/mL | 518 ng/mL | 22 ng/mL | 50% |  | 
CC(C)C[C@H](NC(=O)[C@@H](Cc1c[nH]c2ccccc12)NC(=O)[C@H](Cc1ccc(O)cc1)NC(=O)[C@H](CO)NC(=O)[C@@H](Cc1ccccc1)NC(=O)[C@@H](Cc1ccccc1)NC(=O)[C@@H]1CCC(=O)N1)C(=O)N[C@@H](CCCNC(=N)N)C(=O)N1CCC[C@H]1C(=O)NCC(N)=O | inactive | 39 ng/mL | inactive | 97 ng/mL | 70 ng/mL | -814 ng/mL | 2120 ng/mL | 10 ng/mL |  |  | 40% |  | 

The next lines start with results.

Activity [1] | Activity [2] | Activity [3] | Activity [4] | Activity [7] | Activity [8] | Activity [9] | Activity [10] | Activity [11] | Activity [12] | SMILES | inhibition (INH) (Rattus norvegicus [5]) | inhibition (INH) (Rattus norvegicus [6]) | inhibition (INH) (Rattus norvegicus [13])
inactive | 21 ng/mL | inactive | 143 ng/mL | -348 ng/mL | 645 ng/mL | 2310 ng/mL | 68 ng/mL |  |  | CC[C@H](C)[C@H](NC(=O)[C@@H](Cc1ccccc1)NC(=O)[C@@H]1CCC(=O)N1)C(=O)N[C@@H](CO)C(=O)N[C@@H](Cc1ccc(O)cc1)C(=O)N[C@H](Cc1c[nH]c2ccccc12)C(=O)N[C@@H](CC(C)C)C(=O)N[C@@H](CCCNC(=N)N)C(=O)N1CCC[C@H]1C(=O)NCC(N)=O | 0% |  | 
inactive | 52 ng/mL | inactive | 77 ng/mL | -291 ng/mL | -672 ng/mL | 3270 ng/mL | 10 ng/mL |  |  | CSCC[C@H](NC(=O)[C@@H](Cc1ccccc1)NC(=O)[C@@H]1CCC(=O)N1)C(=O)N[C@@H](CO)C(=O)N[C@@H](Cc1ccc(O)cc1)C(=O)N[C@H](Cc1c[nH]c2ccccc12)C(=O)N[C@@H](CC(C)C)C(=O)N[C@@H](CCCNC(=N)N)C(=O)N1CCC[C@H]1C(=O)NCC(N)=O | 20% |  | 
inactive | 17 ng/mL | inactive | 46 ng/mL | 280 ng/mL | 179 ng/mL | 1380 ng/mL | 12 ng/mL |  |  | CC(C)C[C@H](NC(=O)[C@@H](Cc1ccccc1)NC(=O)[C@H](Cc1ccc(O)cc1)NC(=O)[C@H](CO)NC(=O)[C@@H]1CCCN1C(=O)[C@@H](Cc1ccccc1)NC(=O)[C@@H]1CCC(=O)N1)C(=O)N[C@@H](CCCNC(=N)N)C(=O)N1CCC[C@H]1C(=O)NCC(N)=O ([pGlu][dF]PSY[dF]LRPG-NH2) | 100% |  | 20%
